Results of several laboratories.
Compare with care: the assays were run in different laboratories.
Target: Aurora kinase C (AURKC, Homo sapiens, UniProt Q9UQB9)
Residues used in one study (Q9UQB9 1-309): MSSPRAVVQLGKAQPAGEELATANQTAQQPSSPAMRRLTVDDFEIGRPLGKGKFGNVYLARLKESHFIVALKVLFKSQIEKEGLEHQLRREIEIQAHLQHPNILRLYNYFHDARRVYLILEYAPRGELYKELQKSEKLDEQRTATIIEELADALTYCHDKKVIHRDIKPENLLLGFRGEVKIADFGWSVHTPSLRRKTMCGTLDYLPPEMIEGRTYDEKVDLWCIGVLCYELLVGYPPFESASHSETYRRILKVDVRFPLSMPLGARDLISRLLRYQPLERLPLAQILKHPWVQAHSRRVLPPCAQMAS

For COc1cnc(Nc2cccc(S(N)(=O)=O)c2)nc1N1CCN(c2ccccc2)CC1, the remaining binding was 84% (binding, competition with immobilised ligand; 1 µM).
For COc1cccc(CNC(=O)c2nc3scc(COCc4ccc(C(=O)O)cc4)c3c(=O)[nH]2)c1, the remaining binding was 67.3% (cell-free assay, competition with immobilised ligand; 1 µM).
With CN(c1nccc(-c2cnn3ncccc23)n1)C1CC1 the remaining binding was 100% (binding; 1 µM).
CNC(=O)Nc1ccc2c(c1)CC[C@@]21OC(=O)N(CC(=O)N(Cc2ccc(F)cc2)[C@@H](C)C(F)(F)F)C1=O gave a remaining binding of 100% (cell-free assay, competition with immobilised ligand; 1 µM).
With c1cnn2ncc(-c3ccnc(N4CCC45COC5)n3)c2c1 the remaining binding was 96% (binding; 1 µM).
The remaining binding of O=C(Nc1c[nH]nc1C(=O)NC1CCNCC1)c1cc(F)cc(F)c1 is reported as 84% (binding, competition with immobilised ligand; 1 µM).
F[C@@H]1CCN(c2nccc(-c3cnn4ncccc34)n2)C1 has a remaining binding of 100% (binding; 1 µM).
The remaining binding of FC(F)(F)Oc1cccc(-c2cnc3ccc(-c4ccncc4)nn23)c1 is reported as 78% (cell-free assay, competition with immobilised ligand; 5 µM).
Cn1nc(C(F)(F)F)cc1-c1cnc(N2CCc3cc(S(=O)(=O)Nc4c(F)cc(Cl)cc4F)cc(N4CCCC4=O)c32)nc1 has a remaining binding of 100% (cell-free assay, competition with immobilised ligand; 1 µM).
N[C@H]1CCN(c2nccc(-c3cnn4ncccc34)n2)C1 gave a remaining binding of 97% (binding; 1 µM).
With O=C(N1CCS(=O)(=O)CC1)N1C[C@H](c2ccc(OC(F)(F)F)cc2)C[C@H](c2nc(C3CC3)no2)C1 the remaining binding was 99% (cell-free assay, competition with immobilised ligand; 1 µM).
COc1cnc(Nc2cccc(S(N)(=O)=O)c2)nc1N1CCN(c2ccccc2)C(=O)C1 has a remaining binding of 97% (binding, competition with immobilised ligand; 1 µM).
Nc1ncc2c(n1)-c1c([nH]c3ccc(C#CC4CC4)cc13)CCCC2 has a remaining binding of 86% (binding, competition with immobilised ligand; 1 µM).
CS(=O)(=O)c1cc(C2(NC(=O)c3cncc4c3cnn4-c3ccc(F)cc3)CC2)ccn1 has a remaining binding of 100% (cell-free assay, competition with immobilised ligand; 1 µM).
C[C@@H]1CCN(c2nccc(-c3cnn4ncccc34)n2)C1 has a remaining binding of 98% (binding; 1 µM).
O=C(c1ccc(Nc2nccc(-c3cc4ccccc4s3)n2)cc1)N1CCC(N2CCCC2)CC1 gave a remaining binding of 30% (binding, competition with immobilised ligand; 1 µM).
With CC1CCCN1c1nccc(-c2cnn3ncccc23)n1 (stereo not shown) the remaining binding was 89% (binding; 1 µM).
With O=C(NCCCN1CCOCC1)c1ccc(Nc2ncc(Cl)c(-c3ccc(Cl)s3)n2)cc1 the remaining binding was 5.5% (binding, competition with immobilised ligand; 1 µM).
CO[C@@H](C)c1c(Nc2ccc([C@H](N(C)C(=O)C3CCS(=O)(=O)CC3)C(F)(F)F)cc2)cnc2cc(Cl)nn12 gave a remaining binding of 77% (cell-free assay, competition with immobilised ligand; 1 µM).
With COc1ncc2cc3ccccc3nc2c1C#N the remaining binding was 100% (cell-free assay, competition with immobilised ligand; 5 µM).
The remaining binding of O=C(Nc1cccnn1)N1CCC(=Cc2cccc(Oc3ccc(C(F)(F)F)cn3)c2)CC1 is reported as 100% (cell-free assay, competition with immobilised ligand; 1 µM).
For Cc1cnc(Nc2ccc(C(=O)N3CCC(N4CCCC4)CC3)cc2)nc1-c1cc2ccccc2s1, the remaining binding was 4.3% (binding, competition with immobilised ligand; 1 µM).
